Screening data as filed in PubChem BioAssay.
TCR CD3 inh: inhibitors of human TCR-CD3 interaction. TAMRA-labeled TCR probe fluorescence, biochemical. inhibition, % at 9.4 µM. 360,000 compounds, 0.37% hits; in the data active = inhibition above about 19%;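 also: recombinant mutant TCR 2C K166C tagged with TAMRA read by polarization; 0% = receptor in buffer alone and 100% = receptor with positive control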
HTRA1 inhibitor: blocks human HTRA1 serine peptidase | Q92743 | recombinant HTRA1, FP-rhodamine activity-based probe, fluorescence polarization | inhibition, % at 5.96 µM | 340,000 compounds, 0.5% hits | AID 504803; in the data active = inhibition above about 36%;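 also: 0% = enzyme with DMSO and 100% = wells lacking enzyme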
Target sequence (Q92743 whole entry, looked up): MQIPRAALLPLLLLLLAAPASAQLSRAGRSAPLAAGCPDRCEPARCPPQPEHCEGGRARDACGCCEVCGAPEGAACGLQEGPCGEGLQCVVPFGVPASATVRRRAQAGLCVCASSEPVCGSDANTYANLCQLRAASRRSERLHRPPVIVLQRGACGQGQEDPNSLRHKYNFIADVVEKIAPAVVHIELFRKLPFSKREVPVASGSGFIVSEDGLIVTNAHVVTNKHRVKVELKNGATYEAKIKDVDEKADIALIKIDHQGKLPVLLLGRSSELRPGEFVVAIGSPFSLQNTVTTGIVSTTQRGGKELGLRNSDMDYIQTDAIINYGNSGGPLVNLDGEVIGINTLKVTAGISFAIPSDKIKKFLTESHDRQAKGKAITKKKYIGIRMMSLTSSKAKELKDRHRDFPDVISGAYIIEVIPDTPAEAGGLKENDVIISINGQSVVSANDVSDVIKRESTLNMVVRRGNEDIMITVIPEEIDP
PRMT1 FP inh: inhibitors of human PRMT1; recombinant PRMT1, activity-based probe fluorescence polarization; Q99873; 370,000 compounds, 1.3% hits; AID 652257; inhibition, % at 2.79 µM;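 active = inhibition above about 21% made by adding two undisclosed values, limit read from the data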
SIAE inh: blocks human sialic acid acetylesterase; 370,000 compounds, 0.69% hits; inhibition, % at 9.66 µM; Q9HAT2; SIAE FP-Rh probe binding, fluorescence polarization; AID 1053197;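 active = inhibition above a cutoff: mean of compounds within the control limits plus 3 SD of those, cut at about 17% in these data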;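 also: 0% = plate median of compound wells and 100% = probe without SIAE protein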
mABHD4 FP: inhibits mouse alpha/beta hydrolase domain 4; Q8VD66; purified mABHD4, FP-Rh probe fluorescence polarization; inhibition, % at 8.92 µM; 370,000 compounds, 0.54% hits;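 active = inhibition exceeding the mean over every tested compound plus 3 SD, cut at about 30% in these data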;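 also: 0% = plate median of compound wells and 100% = S159A mutant with DMSO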
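System: mouse ABHD4 enzyme, wild type / Medium: HEPES pH 7.0, NaCl, Pluronic buffer / Reagent: FP-Rh activity-based fluorescent probe / Control set: S159A mutant high control, sample median low control / Detection: fluorescence polarization with parallel and perpendicular emission, 525/598 nm / Schedule: 45 min + 60 min at 25 °C / Compound dosing: 8.92 µM, single dose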
The depositor's hits bear a star; . = no result shown. Only some compounds are listed: those with a hit (about 2.5% of all), similar ones and a draw of the others.

SMILES	TCR CD3 inh	HTRA1 inhibitor	PRMT1 FP inh	SIAE inh	mABHD4 FP
Cc1ccc(NC(=O)c2sc3nc(N4CCOCC4)c4c(c3c2N)CC(C)(C)OC4)cc1	-11	-6	22*	3	-9
N#Cc1ccsc1NC(=O)c1ccc2ncsc2c1	-13	-10	22*	-12	-3
O=C(Nc1ccc2c(c1)OCO2)NC1CCCCN(Cc2cccc(Cl)c2)C1=O (stereo unspecified)	.	.	3	0	2
COc1ccccc1NC(=S)c1ccccc1	-3	2	23*	4	-11
COCCCNC(=O)Cn1nc(Cc2ccncc2)c2ccccc2c1=O	.	.	-1	0	1
Nc1c2c(nc3ccc(Br)cc13)N(c1ccccc1)CC2	6	2	23*	-1	12
CCCCOc1ccc(C(=O)NC2CCCCN(CC)C2=O)cc1 (stereo unspecified)	.	.	0	3	1
CN(C)c1ccc(NS(=O)(=O)c2ccc(Cl)cc2)cc1	-8	5	23*	7	10
CC(=O)Nc1ccc(S(=O)(=O)NNc2cccc(C)c2)cc1	0	3	23*	9	11
COC(=O)[C@@H]1N=C(c2ccc(OC)cc2)O[C@]12C(=O)N(Cc1cn(-c3ccccc3)nn1)c1cccc(Cl)c12	.	.	0	-1	-9
Cc1ccc(C)c(S(=O)(=O)Nc2ccc3[nH]c(=O)[nH]c3c2)c1	-4	9	5	0	10
Cc1nn2cc(-c3ccccc3)nc2[nH]c1=O	0	4	-4	22*	0
CCOc1ccc(N)cc1OC	-3	17	5	24*	13
O=C(CC(=O)c1ccccc1)Nc1cccc([N+](=O)[O-])c1	15	-4	3	-56	-4
CN1C(=O)c2cc(NC(=O)Nc3ccccc3F)ccc2OC[C@H]2O[C@@H](CC(=O)NCc3ccc(-c4ccccc4)cc3)CC[C@@H]21	.	.	-2	-18	-4
O=CN/C=C/c1cc(O)ccc1O	6	11	48*	17	19
COC(=O)[C@]12C[C@H](CC(=O)NCCCN3CCCC3=O)C(=O)N(CCc3ccc(OC)c(OC)c3)C1=C[C@H](C1CCCC1)O[C@@H]2C	.	.	-3	-4	0
Cc1sc2nc(CSCC(=O)N(CCC#N)c3ccccc3)[nH]c(=O)c2c1C	20*	-4	1	-2	6
CCN1CCN(c2cc(N3CCN(C(=O)c4ccco4)CC3)c3c4c(onc24)-c2ccccc2C3=O)CC1	.	70*	.	.	.
O=C(O)c1cccc(-n2cccc2/C=C/[N+](=O)[O-])c1	0	11	26*	-6	12
COc1ccc(S(=O)(=O)N2CCC(C(=O)N(C)Cc3ccc(C)o3)CC2)cc1OC	4	-1	24*	1	5
CN1CCC(=NNC(=O)CN(c2ccc([N+](=O)[O-])cc2)S(=O)(=O)c2ccccc2)CC1	-7	-9	5	5	-16
O=C(NC1CCCCN(Cc2cccc(C(F)(F)F)c2)C1=O)c1cccc(F)c1 (stereo unspecified)	.	.	0	0	0
CN=C(c1ccc(C)cc1)n1c(=S)nc(-c2ccc(C)cc2)n(C)c1=S	-2	-10	6	-5	3
Cc1ccc(-c2c(C(=O)Nc3ccccc3C)c(C)[nH]c(=S)c2C#N)o1	-9	.	34*	-12	2
SMILES	TCR CD3 inh	HTRA1 inhibitor	PRMT1 FP inh	SIAE inh	mABHD4 FP
COc1ccc(N2CCN(C(=O)CNC(=O)c3ccc4ccccc4c3)CC2)cc1	1	-1	0	3	0
CC1(c2ccc([N+](=O)[O-])cc2)Nc2ccccc2S1 (stereo unspecified)	6	15	45*	12	11
COc1ccc(S[C@]2(C(=O)N3CCN(c4ncccn4)CC3)CC(=O)N(C(=O)C3CC3)[C@@H]2c2ccc(OC)cc2)cc1	.	.	-3	-3	1
CC1(C)CC2(CC(c3ccc(F)cc3)c3ccc(O)cc3O2)NC(=S)N1 (stereo unspecified)	-12	-4	17	-4	1
O=Cc1ccc(/C=C2\c3ccccc3C(=O)N2c2ccccc2)o1	-4	.	18	10	41*
CNC(=O)COC(=O)C1CCN(S(=O)(=O)c2ccc3c(c2)OCCO3)CC1	-10	-5	0	0	1
CCCCNC(=O)C1(C(C)=O)CC(C(=O)OCC)=NO1 (stereo unspecified)	.	.	-3	-3	-2
N#CC1=C(N)SC(N)=C(C#N)C1c1ccnc2ccccc12	-3	-4	43*	-3	4
CC(C)=CCC/C(C)=C/CNC(=O)C[C@H]1C[C@H](C(=O)N2CCCCC2)[C@@]2(C)c3[nH]c4cc(-c5ccco5)ccc4c3CCN2C1=O	5	-13	24*	-3	4
COCCNC(=O)/C(C#N)=C/c1c(N2CCN(C)CC2)nc2c(C)cccn2c1=O	0	1	4	-2	6
COc1ccc(OCC(=O)Sc2ccc(C)cc2)cc1	3	3	33*	-2	-6
CC1=C(C)/C(=N\OS(=O)(=O)c2ccc(C)cc2)C=CC1=O	6	2	24*	9	8
O=C(CSc1nnc(-c2ccccc2)o1)c1nnc(-c2ccccc2)o1	0	13	24*	-10	4
C=C(C)/C=C1/C(Cc2ccccc2)N(CC2CC2)C(=N)N1C(=O)OCc1ccccc1 (stereo unspecified)	.	.	-4	4	6
CCCNC(=O)c1nnsc1S(=O)(=O)c1ccc(Cl)cc1	1	3	78*	5	-2
C/C(=N\Nc1cc(C)nc(-c2ccccc2O)n1)c1ccccc1	-2	-26	-2	-8	-8
COc1cccc(-c2ncn(CCc3ccccc3OC)c2CC(C)C)c1	7	.	3	-1	-1
COc1ccc(C2CCC3(CCC(=O)N3CCO)CC2)cc1 (stereo unspecified)	.	.	-3	6	-1
O=S(=O)(c1ccccc1)c1cc(O)ccc1O	5	5	5	3	2
O=C1CCCC(=O)N1c1ccc(O)cc1	2	0	-3	2	5
O=C(COc1cccnc1[N+](=O)[O-])c1ccc(Cl)s1	10	16	52*	4	27
CCc1cccc2cc3c(N)c(C(=O)Nc4ccc(S(=O)(=O)N5CCCC5)cc4)sc3nc12	-7	-4	20	27*	7
COc1cc([N+](=O)[O-])cc(/C=N/NC(=O)C(O)(c2ccccc2)c2ccccc2)c1O	-11	16	1	9	9
NC(N)=N/N=C/c1ccc(OCc2ccccc2)c(OCc2ccccc2)c1	-8	-41	4	25*	20
COC(=O)[C@]12C[C@H](CC(=O)NCCCN3CCCC3=O)C(=O)N(Cc3ccc4c(c3)OCO4)C1=C[C@H](C(C)C)O[C@@H]2C1CC1	.	.	0	-4	5
COc1cccc(OCc2cc(/C=N/Nc3ccc(C(=O)O)cc3)ccc2OC)c1	0	-61	10	3	34*
COC(=O)c1ccc(OC(=O)CCN2c3ccccc3Sc3ccccc32)cc1	-5	10	1	6	-1
CCCC/C=C1/[C@H](c2ccc(Cl)cc2)N(Cc2ccc3c(c2)OCO3)C2=N[C@H](c3ccccc3)CC(=O)N21	.	.	6	2	1
